# High-throughput results deposited in PubChem by several laboratories.
# MT stabilize HCS: microtubule stabilizers in HeLa cells, primary screen, imaging, high-content imaging; HeLa tubulin immunostaining HCS, 24 h; share of cells brighter than vehicle mean+2SD; AID 2205, 2009; % tubulin-high responders, % at 10 µM; 0.83% of 200,000 active;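 active means plate Z-score above 3 for both tubulin-high and condensed-nucleus cell shares, with cell loss under 80%, at 10 µM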;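 further: anti alpha tubulin signal scored within the nucleus-defined area of each cell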
# Insulin prom up: insulin promoter activators in MIN6 cells, imaging, high-content screening, mouse beta cells | MIN6 insulin promoter-GFP reporter; stronger effect = higher value | z-score at 5 µM | 0.3% of 190,000 active;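 active means z-score above 3 at 5 µM with at least 500 cells counted in the well; inconclusive means wells under 500 cells, flagged as cytotoxic or low count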
# Wee1 stabilizer: Wee1 degradation inhibitors, primary screen, cell-based, HeLa, Wee1K328M-luciferase, luminescence; HeLa Luc-Wee1K328M stability; 100% = proteasome inhibitor MG132 effect; Wee1-like protein kinase (Homo sapiens), P30291; 1.2% of 220,000 active; reporter increase, % at 5 µM;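 active means activation above the mean of all tested compounds plus 3 SD, set per screening run, cut at about 8.8% in these data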;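 further: cells exposed to compound for 20 h before luminescence read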
# Target sequence (P30291 whole entry K328M): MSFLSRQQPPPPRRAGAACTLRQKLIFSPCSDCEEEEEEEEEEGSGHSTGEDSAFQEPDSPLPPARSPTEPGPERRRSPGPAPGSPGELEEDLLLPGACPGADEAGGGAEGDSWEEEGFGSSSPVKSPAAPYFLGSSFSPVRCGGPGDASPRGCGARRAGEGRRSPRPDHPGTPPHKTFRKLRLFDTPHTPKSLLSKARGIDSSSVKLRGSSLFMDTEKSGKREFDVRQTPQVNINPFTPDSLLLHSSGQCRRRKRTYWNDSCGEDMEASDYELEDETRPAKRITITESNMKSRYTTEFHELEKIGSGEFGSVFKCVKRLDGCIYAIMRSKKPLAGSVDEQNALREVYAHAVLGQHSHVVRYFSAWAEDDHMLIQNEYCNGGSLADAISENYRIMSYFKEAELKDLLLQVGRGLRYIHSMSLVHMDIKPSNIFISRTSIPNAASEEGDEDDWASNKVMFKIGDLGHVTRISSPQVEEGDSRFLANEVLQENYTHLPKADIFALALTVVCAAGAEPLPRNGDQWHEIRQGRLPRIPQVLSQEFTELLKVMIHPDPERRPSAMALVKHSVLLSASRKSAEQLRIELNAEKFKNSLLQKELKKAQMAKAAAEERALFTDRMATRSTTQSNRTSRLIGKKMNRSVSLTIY
# Autophagy mod: autophagy modulators in MEF cells, primary screen, imaging, high-content, MEF GFP-LC3. AID 463193, 2010. MEF GFP-LC3 puncta imaging; test concentration mostly 10 µM. calls only at 10 µM (by protocol). 0.98% of 190,000 active;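 active means percentage of spot-positive cells more than 3 SD above its plate mean, without a fluorescence outlier flag or 80% toxicity; inconclusive means no clear call, values can overlap the other calls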
# bCat nuc transl: modulators of beta-catenin nuclear translocation, primary screen, imaging, HeLa cells, immunofluorescence, high-content; nuclear translocation activity, % at 5 µM; 0.3% of 190,000 active; AID 1665, 2009;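 active means nuclear translocation activity above 50% at 5 µM, with a well cell count of 50 or more; inconclusive means wells under 50 cells across six images, flagged as toxic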;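 further: per-cell ratio of nuclear to cytoplasmic median beta-catenin stain intensity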
#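 Test system: human HeLa cells, native beta-catenin. Compound dosing: 5 µM primary single dose, 0.1% DMSO, 0.02–20 µM confirmation series. Incubation: compound exposure 24 h at 37°C. Detection: beta-catenin immunostaining with DAPI counterstain, 20x imaging, 6 fields/well. Read-out basis: Nuclear/cytoplasmic beta-catenin signal ratio, % activation.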
# Hits are given with their value; . = inactive; ? = inconclusive; / = not tested or not shown; + = active, no number. The list is not random: actives were taken first. Their share in the collection is about 2.9%.
SMILES,MT stabilize HCS,Insulin prom up,Wee1 stabilizer,Autophagy mod,bCat nuc transl
CCOc1cc(NC(=S)NCC2CCCO2)c(OCC)cc1NC(=O)CC(C)C (stereo not given),.,.,.,.,.
COc1ccc(C(=O)NC2(C(F)(F)F)NC(=O)N(CCCc3ccccc3)C2=O)cc1OC (stereo not given),.,.,.,.,.
COc1ccc2nc(C)cc(SCC(=O)N/N=C/c3cccc4ccccc34)c2c1,.,.,.,.,77
Cn1c(CCc2ccccc2)n[nH]c1=S,.,.,.,.,.
Clc1ccc(/C=N/Nc2ncnc3ccccc23)cc1Cl,.,.,.,.,.
COc1ccc(-c2csc(N(CC3CCCO3)C(=O)c3cccs3)n2)cc1 (stereo not given),.,.,.,.,.
O=C(O)CNS(=O)(=O)c1ccc(C2CCCCC2)cc1,.,.,.,.,.
CCC(C)N=C1Sc2nc3ccc(C)cc3cc2CN1CCOC (stereo not given),.,.,.,.,.
COc1ccc(C)cc1NC(=O)CC(NC(C)=O)c1ccccc1 (stereo not given),.,4.5,.,.,.
C/C(CC(=O)Nc1cccnc1)=N\NC(=O)C(=O)Nc1cccc(C)c1,.,.,.,+,/
Cc1cccc2cc(C#N)c(SCc3nnc(-c4ccccc4[N+](=O)[O-])o3)nc12,.,.,.,+,.
Cn1cc(/C=N/n2cnc3scc(-c4ccccc4)c3c2=O)c2ccccc21,28,.,.,.,71
CCc1ccc(/C=N/NC(=O)c2cc(C3CC3)nc3ccccc23)s1,41,/,11,.,/
Cn1nnnc1SCC(=O)Nc1ccc(S(=O)(=O)N2CCOCC2)cc1,/,.,.,/,.
CC1CC(C)(C)N(C(=O)CN2C(=O)c3ccccc3C2=O)c2ccccc21 (stereo not given),.,/,.,+,.
COc1cccc2sc(Nc3nc(-c4cc5ccccc5oc4=O)cs3)nc12,18.4,.,.,.,121.7
O=C(NC1CC1)C1CCCN1S(=O)(=O)c1ccc2ccccc2c1 (stereo not given),24,.,.,.,.
Oc1ccc(Nc2nc(-c3ccc4ccccc4c3)cs2)cc1,.,/,.,+,/
Cn1c(=O)c(Nc2ccc(Cl)cc2)c2c3c(cccc31)C(=O)c1ccccc1-2,.,15,.,+,.
Cc1cc(NS(=O)(=O)c2ccc(NC(=O)c3ccco3)cc2)nc(C)n1,.,.,.,.,/
Cc1cc(NC(=O)CCN2C(=O)C3C4C=CC(C4)C3C2=O)ccc1Br (stereo not given),.,.,.,.,.
NC(=O)c1ccc2c(=O)n3c(-c4cc(Cl)c(N)c(Cl)c4)csc3nc2c1,/,.,/,/,66
Cc1c(/C=N\NC(=O)c2csc3ccccc23)cnn1C,.,/,.,.,/
O=C(Cn1c(=O)oc2cc(S(=O)(=O)N3CCc4ccccc43)ccc21)N1CCCCC1,.,.,.,.,.
COc1cc2c(cc1NC(=O)/C=C/c1ccccc1)oc1ccccc12,.,.,.,+,.
SMILES,MT stabilize HCS,Insulin prom up,Wee1 stabilizer,Autophagy mod,bCat nuc transl
CC(=O)Nc1c(C)ccc(CNC(=O)COc2cc(C)ccc2C)c1C,.,.,.,.,.
CCN(CC)S(=O)(=O)c1cc([N+](=O)[O-])ccc1N=Nc1c(O)[nH]c2ccccc12,.,/,.,+,.
CC1CC(C)(C)Nc2ccc(N=O)cc21 (stereo not given),.,4.1,.,+,.
C=CCN1C(=O)/C(=C2/Sc3ccc(OC)cc3N2C)SC1=Nc1cccc(O)c1,.,.,.,+,.
O=S(=O)(N/N=C/c1cccnc1)c1ccc(Cl)c(Cl)c1,/,.,.,/,.
O=C(NCCOc1ccccc1)c1cc(C(=O)NCCOc2ccccc2)cc([N+](=O)[O-])c1,.,.,.,.,.
COC(=O)c1ccccc1NC(=O)c1cccc(COc2ccccc2Cl)c1,46.0,.,.,.,122.6
COC(=O)c1cnn2c(C(F)(F)F)cc(-c3ccc(F)cc3)nc12,.,4.23,.,.,.
COc1ccc(/C=C/C(=O)NC(=S)Nc2cc3oc4ccccc4c3cc2OC)cc1,.,.,.,.,.
Cc1ccc(NC(=S)N2CCOCC2)cc1,.,.,.,.,.
COc1ccc(OCC(=O)N(C)Cc2ccccc2)cc1,.,.,.,+,.
Cc1nc(OCc2ccccc2)c2sc3nc4c(cc3c2n1)COC(C)(C)C4,.,.,.,.,.
NNc1nc2ccc(F)cc2s1,.,.,.,.,.
Cc1ccc(Cl)cc1N1CCN(CC(=O)Nc2ccc(CN3CCCCC3)cc2)CC1,.,?,.,+,.
O=C(Nc1cc(Cl)cc(Cl)c1)c1coc(=O)c(Br)c1,/,.,14.0,/,.
COc1ccc(CCN2C(=NC(=O)C(C)C)SC3CS(=O)(=O)CC32)cc1OC (stereo not given),/,.,.,/,.
COc1ccc2cc3cc(C(=O)Nc4ccc5c(c4)OCO5)oc3nc2c1,.,.,.,.,.
Cc1ccc(C(=O)NCCn2c(N)c(C#N)c3nc4ccccc4nc32)cc1,.,4.08,.,.,.
O=C1/C(=C/c2ccc(N3CCOCC3)o2)SC(=Nc2ccccc2)N1CCc1c[nH]c2ccccc12,.,/,.,+,.
CCN(CC)C(=O)CSc1nc(-c2ccccc2)ccc1C#N,.,.,.,.,.
O=C(Nc1ccc(Oc2cccc(C(F)(F)F)c2)nc1)c1cccs1,/,.,.,/,.
O=C(COc1ccc(Cl)cc1Br)NC(=O)NCc1ccccc1,.,.,.,.,.
Nc1nnn(CC(=O)N/N=C/c2cccc(Cl)c2)n1,/,.,.,/,.
CCOc1cc(C)c(S(=O)(=O)Nc2ccc3cn[nH]c3c2)cc1C,.,4.24,.,.,.
COc1ccc(NC2=NCC(Cc3ccc(Br)cc3)S2)cc1 (stereo not given),.,.,.,.,.
SMILES,MT stabilize HCS,Insulin prom up,Wee1 stabilizer,Autophagy mod,bCat nuc transl
Cc1c(CN(C)C(=O)/C=C/c2ccc([N+](=O)[O-])cc2)cnn1C,.,.,8.9,.,.
O=C(N/N=C/c1ccc([N+](=O)[O-])o1)c1cc(-c2ccncc2)nc2ccccc12,.,.,.,.,.
COc1ccc(Cl)cc1S(=O)(=O)N1CCCC1=O,.,/,10.0,.,.
Cc1nc2ccc(NC(=O)c3nn(CC(C)C)c(=O)c4ccccc34)cc2s1,.,.,.,.,.
Cc1[nH]c2c(C)cccc2c1CCNS(=O)(=O)c1cccc([N+](=O)[O-])c1,.,/,.,+,.
Cc1cc(C)c2c(N)c(C(=O)c3ccc(Cl)c(Cl)c3)sc2n1,.,/,.,.,.
